The test system of data set [1] is Human immunodeficiency virus 1. Nature of the data set: Antiviral activity against Human immunodeficiency virus 1 LAI infected in human PBMC. The settings on record: Human immunodeficiency virus 1, M:B_Lai. The data set is classed as functional, organism-based. An outline of the steps: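 HIV-1 LAI replication in primary human peripheral blood mononuclear cells, with AZT as positive control.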

Data set [2] deals with Hepatitis C virus. Nature of the data set: Antiviral activity against Hepatitis C virus infected in human HuH7 cells. It counts as functional, organism-based, Hepacivirus hominis. Conditions: Huh-7. An outline of the steps: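 Subgenomic HCV replicon in Huh7 cells; HCV RNA extracted and amplified to measure inhibition of replication, with cytotoxicity determined in the same cells at the same time.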

Data set [3] can be described thus: Cytotoxicity against human PBMC. The data set is classed as cell-based.
A short description of data set [4]: Cytotoxicity against human CEM cells. It counts as cell-based. Conditions: CEM (CCRF-CEM) cells.
Data set [5] can be described thus: Cytotoxicity against African green monkey Vero cells. The data set is classed as cell-based. Conditions: chlorocebus sabaeus.
A short description of data set [6]: Cytotoxicity against human HuH7 cells assessed as reduction in rRNA levels at 120 hrs by RT-PCR analysis. It counts as cell-based, Huh-7.

Each structure is given as a SMILES string. pEC50: −log10 of the molar value. Where only a bound is given, the exact number is not on record here.

Results on 9 compounds are retold here after ChEMBL document CHEMBL2380249, “Synthesis and evaluation of Janus type nucleosides as potential HCV NS5B polymerase inhibitors” (Bioorg Med Chem Lett, 2013).

`C[C@@]1(O)[C@H](O)[C@@H](CO)O[C@H]1n1c2ncnc(N)c2c2c(=O)[nH]c(N)nc21`: the negative logarithm of the EC50 (pEC50) was 5.48 in data set [1] and 5.52 in data set [2]. The concentration for an effect of 90% (EC90) was more than 100 µM in data set [1] and 17.9 µM in data set [2]. Also, the figures for the 50% cytotoxic concentration (CC50) in data set [3], in data set [4] and in data set [5] were 92.1 µM, 36.5 µM and more than 100 µM, respectively. Further, in data set [6], the half-maximal cytotoxic concentration (CC50) at 120 h was determined as 3 µM.

In the case of `Nc1ncnc2c1c1c(=O)[nH]c(S)nc1n2[C@@H]1O[C@H](CO)[C@@H](O)[C@H]1O`, the pEC50 in data set [1] is 5.02; in data set [2], less than 5.00. Moreover, the EC90 in data set [1] is 30.2 µM; in data set [2] it was more than 10 µM. Also, the CC50 was found to be 2.9 µM in data set [3], 8.2 µM in data set [4] and 43.1 µM in data set [5]. Further, the CC50 at 120 h in data set [6] was more than 10 µM.

As to `Nc1ncnc2c1c1c(N)ncnc1n2[C@@H]1O[C@H](CO)[C@@H](O)[C@H]1O`, the pEC50 is less than 4.00 in data set [1] and less than 5.00 in data set [2]. In addition, the 90% effect concentration (EC90) in data set [1] was more than 100 µM; in data set [2] it was more than 10 µM. Besides, the 50% cytotoxic concentration (CC50) worked out at 53.8 µM in data set [3], 29.5 µM in data set [4] and 82.5 µM in data set [5]. Also, the CC50 at 120 h in data set [6] was more than 10 µM.

In the case of `C[C@@]1(O)[C@H](O)[C@@H](CO)O[C@H]1n1c2ncnc(N)c2c2c(N)ncnc21`, the negative logarithm of the EC50 (pEC50) in data set [1] is not above 4.00; in data set [2], less than 5.00. Further, the EC90 in data set [1] is not below 100 µM; in data set [2], more than 10 µM. Also, the CC50 in data set [3], in data set [4] and in data set [5] was more than 100 µM each time. For the same compound, the CC50 at 120 h in data set [6] was more than 10 µM.

On to `Cc1cn([C@H]2C[C@H](N=[N+]=[N-])[C@@H](CO)O2)c(=O)[nH]c1=O` [ZIDOVUDINE], for which the EC90 in data set [1] is 0.028 µM; in data set [2], more than 10 µM. The same compound showed a pEC50 in data set [2] of less than 5.00. For the same compound, the values for the cytotoxic concentration (CC50) in data set [3], in data set [4] and in data set [5] were more than 100 µM, 14.3 µM and 53 µM, respectively. Besides, the CC50 at 120 h in data set [6] was more than 10 µM.

Take `CCOC(=O)[C@H](C)NP(=O)(OC[C@H]1O[C@@H](n2c3ncnc(N)c3c3c(N)ncnc32)[C@](C)(O)[C@@H]1O)Oc1ccccc1` (stereo partly specified): in data set [2], the pEC50 was less than 5.00 and the 90% effect concentration (EC90) is more than 10 µM. The cytotoxic concentration (CC50) at 120 h in data set [6] is more than 10 µM.

For `Nc1nc2c(c(=O)[nH]1)c1c(N)ncnc1n2[C@@H]1O[C@H](CO)[C@@H](O)[C@H]1O`, the figures for the pEC50 in data set [1] and in data set [2] were 5.03 and 5.52, respectively. The EC90 in data set [1] is 24 µM; in data set [2], 22.5 µM. The CC50 in data set [3] came out at 3.1 µM; in data set [4], 20.2 µM; in data set [5], 63.1 µM. The CC50 at 120 h in data set [6] was less than 10 µM.

Consider `C[C@@]1(O)[C@H](O)[C@@H](CO)O[C@H]1n1c2ncnc(N)c2c2c(=O)[nH]c(=O)[nH]c21`, for which the figures for the negative logarithm of the EC50 (pEC50) in data set [1] and in data set [2] were less than 4.00 and less than 5.00, respectively. For the same compound, the EC90 in data set [1] is more than 100 µM; in data set [2], more than 10 µM. The 50% cytotoxic concentration (CC50) in data set [3], in data set [4] and in data set [5] was more than 100 µM in each case. The cytotoxic concentration (CC50) at 120 h in data set [6] was more than 10 µM.

Regarding `C[C@@]1(O)[C@H](O)[C@@H](CO)O[C@H]1n1c2ncnc(N)c2c2c(=O)[nH]c(S)nc21`, the pEC50 was less than 4.00 in data set [1] and less than 5.00 in data set [2]. Moreover, the figures for the 90% effect concentration (EC90) in data set [1] and in data set [2] were more than 100 µM and more than 10 µM, respectively. Also, the half-maximal cytotoxic concentration (CC50) in data set [3], in data set [4] and in data set [5] was more than 100 µM each time. Also, the CC50 at 120 h in data set [6] was more than 10 µM.
